Results taken from ChEMBL document CHEMBL2062453, “Lead optimization through VLAK protocol: new annelated pyrrolo-pyrimidine derivatives as antitumor agents” (2012).

How the values were obtained:
Type in all cases: functional
PC-3 = assay: Cytotoxicity against human PC3 cells after 48 hrs by SRB assay; settings: PC-3, 48 h
Method in brief: (§1)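 Five-dose screen, 10-fold or ½-log dilutions, compound stock in DMSO. Cells were in RPMI 1640 with 5% FBS and 2 mM glutamine at 5000–40,000 cells/well, preincubated 24 h, 37 °C, 5% CO₂, with a time-zero plate TCA-fixed. After 48 h drug exposure, cells were TCA-fixed and stained with 0.4% SRB, read at 515 nm. GI50, TGI and LC50 were derived from time-zero, control and test absorbances.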

UO-31 = assay: Cytotoxicity against human UO31 cells after 48 hrs by SRB assay; settings: UO-31, 48 h
Method in brief: (§2)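 NCI 60-panel five-dose screen. Cells in RPMI 1640 with 5% FBS and 2 mM glutamine, plated at 5000–40,000 cells/well and preincubated 24 h at 37 °C under 5% CO2. Five 10-fold or half-log dilutions were added from a DMSO stock for 48 h. Cells were TCA-fixed (SR settled cells: 16% final), SRB-stained and read at 515 nm. GI50 was taken where (Ti−Tz)/(C−Tz)×100 = 50.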

NCI-H322M = assay: Cytotoxicity against human NCI-H322M cells after 48 hrs by SRB assay; method in brief: as §1
HCT-116 = assay: Cytotoxicity against human HCT116 cells after 48 hrs by SRB assay; settings: HCT-116, 48 h
Method in brief: (§3)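 NCI 60-cell five-dose screen. Cells grown in RPMI 1640 with 5% FBS and 2 mM glutamine, plated at 5000–40,000 cells/well, and preincubated 24 h at 37 °C in 5% CO2. Time-zero plates fixed with TCA. Five serial dilutions of DMSO stock added, then 48 h exposure. TCA fixation, 0.4% SRB staining, absorbance read at 515 nm. GI50 from [(Ti−Tz)/(C−Tz)]×100 = 50.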

OVCAR-3 = assay: Cytotoxicity against human OVCAR3 cells after 48 hrs by SRB assay; settings: OVCAR-3, 48 h; method in brief: as §1
BT-549 = assay: Cytotoxicity against human BT549 cells after 48 hrs by SRB assay; settings: BT-549, 48 h; method in brief: as §3
Malme-3M = assay: Cytotoxicity against human MALME-3M cells after 48 hrs by SRB assay; method in brief: as §3
MDA-MB-435 = assay: Cytotoxicity against human MDA-MB-435 cells after 48 hrs by SRB assay; settings: MDA-MB-435, 48 h; method in brief: as §3
786-0 = assay: Cytotoxicity against human 786-0 cells after 48 hrs by SRB assay; settings: 786-0, 48 h; method in brief: as §3
HCC 2998 = assay: Cytotoxicity against human HCC2998 cells after 48 hrs by SRB assay; settings: HCC 2998, 48 h; method in brief: as §3
NCI-H23 = assay: Cytotoxicity against human NCI-H23 cells after 48 hrs by SRB assay; settings: NCI-H23, 48 h; method in brief: as §1
A549 = assay: Cytotoxicity against human A549 cells after 48 hrs by SRB assay; settings: A549, 48 h; method in brief: as §3
RPMI-8226 = assay: Cytotoxicity against human RPMI8226 cells after 48 hrs by SRB assay; settings: RPMI-8226, 48 h; method in brief: as §1
ACHN = assay: Cytotoxicity against human ACHN cells after 48 hrs by SRB assay; method in brief: as §3
SK-MEL-5 = assay: Cytotoxicity against human SK-MEL-5 cells after 48 hrs by SRB assay; settings: SK-MEL-5, 48 h; method in brief: as §1
SF-268 = assay: Cytotoxicity against human SF268 cells after 48 hrs by SRB assay; settings: SF-268, 48 h; method in brief: as §1
MDA-MB-231 = assay: Cytotoxicity against human MDA-MB-231 cells after 48 hrs by SRB assay; settings: MDA-MB-231, 48 h; method in brief: as §3
U-251 = assay: Cytotoxicity against human U251 cells after 48 hrs by SRB assay; settings: U-251, 48 h; method in brief: as §2
HOP-92 = assay: Cytotoxicity against human HOP92 cells after 48 hrs by SRB assay; settings: HOP-92, 48 h
Method in brief: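 NCI 60-line five-dose screen. Cells are grown in RPMI 1640 with 5% FBS and 2 mM glutamine, plated at 5000–40,000 cells/well, and preincubated 24 h at 37 °C in 5% CO2. Compound is dissolved in DMSO and given at five concentrations (10-fold or ½-log dilutions) for 48 h. Cells are TCA-fixed (HL-60(TB), suspension: 16% final; HOP92, adherent: 10% final), SRB-stained and read at 515 nm. GI50 comes from [(Ti−Tz)/(C−Tz)]×100 = 50.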

SF-539 = assay: Cytotoxicity against human SF539 cells after 48 hrs by SRB assay; settings: SF-539, 48 h; method in brief: as §1
T47D = assay: Cytotoxicity against human T47D cells after 48 hrs by SRB assay; method in brief: as §2
SNB-19 = assay: Cytotoxicity against human SNB19 cells after 48 hrs by SRB assay; settings: SNB-19, 48 h; method in brief: as §1
SW-620 = assay: Cytotoxicity against human SW620 cells after 48 hrs by SRB assay; settings: SW-620, 48 h; method in brief: as §2
KM12 = assay: Cytotoxicity against human KM12 cells after 48 hrs by SRB assay; settings: KM12, 48 h; method in brief: as §3
OVCAR-8 = assay: Cytotoxicity against human OVCAR8 cells after 48 hrs by SRB assay; settings: OVCAR-8, 48 h; method in brief: as §1

## CSC1=Nc2c(c(C)c(-c3ccccc3)n2CCCCl)C2=NC(=O)CN12
PC-3
  GI50: 8.71 µM
  LC50: > 100 µM
PC-3; read-out: pTGI (converted)
  TGI: > 100 µM
UO-31
  GI50: 10.5 µM
  LC50: 77.6 µM
UO-31; read-out: pTGI (converted)
  TGI: 28.8 µM
NCI-H322M
  GI50: 9.77 µM
  LC50: 58.9 µM
NCI-H322M; read-out: pTGI (converted)
  TGI: 24.5 µM
HCT-116
  GI50: 3.16 µM
  LC50: > 100 µM
HCT-116; read-out: pTGI (converted)
  TGI: 47.9 µM
OVCAR-3
  GI50: 8.32 µM
  LC50: > 100 µM
OVCAR-3; read-out: pTGI (converted)
  TGI: 36.3 µM
BT-549
  GI50: 4.9 µM
  LC50: > 100 µM
BT-549; read-out: pTGI (converted)
  TGI: 35.5 µM
Malme-3M
  GI50: 8.32 µM
  LC50: 58.9 µM
Malme-3M; read-out: pTGI (converted)
  TGI: 23.4 µM
MDA-MB-435
  GI50: 2.04 µM
  LC50: 17.4 µM
MDA-MB-435; read-out: pTGI (converted)
  TGI: 4.68 µM
786-0
  GI50: 8.51 µM
  LC50: > 100 µM
786-0; read-out: pTGI (converted)
  TGI: 61.7 µM
HCC 2998
  GI50: 4.57 µM
  LC50: 64.6 µM
HCC 2998; read-out: pTGI (converted)
  TGI: 19.5 µM
NCI-H23
  GI50: 8.32 µM
  LC50: > 100 µM
NCI-H23; read-out: pTGI (converted)
  TGI: 46.8 µM
A549
  GI50: 7.76 µM
  LC50: > 100 µM
A549; read-out: pTGI (converted)
  TGI: 66.1 µM
RPMI-8226
  GI50: 3.72 µM
  LC50: > 100 µM
RPMI-8226; read-out: pTGI (converted)
  TGI: 66.1 µM
ACHN
  GI50: 9.55 µM
ACHN; read-out: pLC50 (the source's name) (converted)
  CC50: > 100 µM
ACHN; read-out: pTGI (converted)
  TGI: 38 µM
SK-MEL-5
  GI50: 3.47 µM
  LC50: 38 µM
SK-MEL-5; read-out: pTGI (converted)
  TGI: 14.1 µM
SF-268
  GI50: 8.51 µM
  LC50: > 100 µM
SF-268; read-out: pTGI (converted)
  TGI: 47.9 µM
MDA-MB-231
  GI50: 5.62 µM
  LC50: 77.6 µM
MDA-MB-231; read-out: pTGI (converted)
  TGI: 24 µM
U-251
  GI50: 3.89 µM
  LC50: 53.7 µM
U-251; read-out: pTGI (converted)
  TGI: 16.2 µM
HOP-92
  GI50: 11.5 µM
  LC50: > 100 µM
HOP-92; read-out: pTGI (converted)
  TGI: 37.2 µM
SF-539
  GI50: 3.39 µM
  LC50: 39.8 µM
SF-539; read-out: pTGI (converted)
  TGI: 14.1 µM
T47D
  GI50: 2.63 µM
  LC50: 95.5 µM
T47D; read-out: pTGI (converted)
  TGI: 11 µM
SNB-19
  GI50: 3.98 µM
  LC50: 45.7 µM
SNB-19; read-out: pTGI (converted)
  TGI: 17.8 µM
SW-620
  GI50: 4.79 µM
  LC50: > 100 µM
SW-620; read-out: pTGI (converted)
  TGI: 53.7 µM
KM12
  GI50: 4.17 µM
  LC50: 81.3 µM
KM12; read-out: pTGI (converted)
  TGI: 18.6 µM
OVCAR-8
  GI50: 16.2 µM
  LC50: > 100 µM
OVCAR-8; read-out: pTGI (converted)
  TGI: 72.4 µM
